Glyco luc inh: increase of ERlucT glycosylation luciferase signal, primary screen, N-linked glycosylation inhibitor project, D54 ERlucT cells, luminescence, set 2; reporter increase, % at 12.5 µM; D54 ERlucT glycosylation luciferase reporter, 24 h; percent of 100 nM tunicamycin response; actives 0.23% (n = 360,000);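 active means mean luciferase reporter signal, scaled so untreated is 0 and the glycosylation-blocking control 100, at or above a set limit in every replicate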;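 further: luciferase carries N-glycosylation sites so blocking glycosylation raises the light; 0% = median of neutral control wells and 100% = median of 100 nM tunicamycin wells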
RAD52 inh: RAD52 DNA annealing inhibitors, primary screen, biochemical, FRET, single point, set 2; actives 0.46% (n = 360,000); recombinant RAD52 DNA annealing, FRET fluorescence; DNA repair protein RAD52 homolog (Homo sapiens), P43351; inhibition, % at 18.7 µM; AID 651710, 2012;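 active means every replicate showing at least 50% inhibition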
Target sequence (P43351 whole entry, looked up): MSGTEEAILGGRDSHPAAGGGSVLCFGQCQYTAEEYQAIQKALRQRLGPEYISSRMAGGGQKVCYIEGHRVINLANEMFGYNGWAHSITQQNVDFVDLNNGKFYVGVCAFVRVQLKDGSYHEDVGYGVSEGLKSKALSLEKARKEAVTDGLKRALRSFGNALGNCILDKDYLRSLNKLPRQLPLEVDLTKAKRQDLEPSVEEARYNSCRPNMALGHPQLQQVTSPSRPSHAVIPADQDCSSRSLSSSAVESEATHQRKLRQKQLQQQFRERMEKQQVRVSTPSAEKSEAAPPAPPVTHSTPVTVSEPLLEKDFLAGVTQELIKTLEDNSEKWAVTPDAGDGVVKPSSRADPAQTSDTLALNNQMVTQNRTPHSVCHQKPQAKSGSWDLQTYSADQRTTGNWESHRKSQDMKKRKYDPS
CaV13 FRET inh: Disruptors of the CACNA1D IQ motif to Ca2+-dependent inactivation inhibitor domain association, primary screening, Förster resonance energy transfer in intact living …. actives 0.098% (n = 340,000). AID 743397. inhibition, % at 12.3 µM. HEK cells, CFP/YFP FRET ICDI-IQ, plate reader, 10 min; percent FRET-ratio fall versus neutral wells;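 active means mean replicate inhibition of at least 30% and at least 1% of replicates passing that level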;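 further: 0% = median of the neutral control wells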
RAD54 inh: inhibitors of human RAD54 branch migration, primary screen, biochemical, fluorescence, single point. AID 602329, 2012. inhibition, % at 10.4 µM. actives 0.14% (n = 360,000). DNA repair and recombination protein RAD54-like (Homo sapiens), Q92698. RAD54 Holliday junction branch migration, FAM/BHQ fluorescence;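 active means mean normalized replicate activity at least 40 and at least half of replicates scoring 40 or more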;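 further: 0% = median of neutral control wells and 100% = median of positive control wells; inhibitors cause a drop in the FAM fluorescence signal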
FN deposition inh: inhibitors of fibronectin matrix deposition, primary screen, AH1F cells, Alexa488-fibronectin fluorescence, plate reader; AH1F fibroblasts, overnight; AID 743247, 2014; actives 0.086% (n = 350,000); inhibition, % at 12.6 µM;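 active means mean inhibition across replicates of 30% or more, regardless of how many single replicates reach that level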;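 further: positive control wells lacked labelled fibronectin entirely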
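Measured by – fluorescence 485/525 nm · System – AH1F fibroblast monolayer, labelled fibronectin deposition · Amount – 10000 cells per well · Buffer or medium – serum-reduced DMEM (2% serum) · Doses – single dose, pinned · Also added – fluorescent fibronectin at 24 nM final · Schedule – 1 h cell attachment, overnight exposure to compound and label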
Starred values were filed as active, the others as inactive; i = inactive; / = no result shown; ! = repeats disagree. Most compounds without a hit are left out; they make up all but 0.7% or so of the library.

SMILES	Glyco luc inh	RAD52 inh	CaV13 FRET inh	RAD54 inh	FN deposition inh
COc1ccc(S(=O)(=O)N(C)C[C@@H]2OCCCC[C@@H](C)Oc3ccc(NC(=O)Nc4ccccc4)cc3C(=O)N([C@H](C)CO)C[C@H]2C)cc1	/	/	/	1.8	-4.7
Cc1cc(C)c([C@@H]2C[C@H]3CN(C4CCCC4)C(=O)[C@]34CCCN24)c(-n2cccn2)c1	0.0	-108.7	6.8	2.2	38.5*
Nc1c(C(=O)NCc2ccccc2)c2nc3ccccc3nc2n1CCCN1CCOCC1	0.2	-25.8	76.2*	/	0.6
C[C@@H]1CN([C@H](C)CO)C(=O)c2cccc(NC(=O)C3CCOCC3)c2O[C@@H]1CN(C)C(=O)NC1CCCCC1	/	6.2	/	-1.7	-4.0
C[C@@H]1CN([C@@H](C)CO)C(=O)c2cc(NS(=O)(=O)c3cn(C)cn3)ccc2O[C@@H]1CN(C)C(=O)Nc1ccccc1	/	-5.2	/	-12.3	/
COc1ccc(CNC(=O)C[C@@H]2C=C[C@@H](NC(=O)CN(C)C)[C@@H](CO)O2)cc1	/	-11.7	/	3.5	/
C[C@H](CO)N1C[C@H](C)[C@@H](CN(C)S(=O)(=O)c2cccs2)Oc2ccc(NC(=O)CCCCCC(=O)Nc3ccccc3N)cc2C1=O	/	10.6	/	-3.1	/
Cc1cccn2c(=O)c3cc(C(=O)NCc4ccco4)c(=N)n(C4CCCC4)c3nc12	14.3	-15.3	6.3	32.6	2.4
Cn1c(=O)cc(SCC(=O)NCCCN2CCOCC2)c2ccccc21	/	/	-6.4	-8.0	/
C[C@H](CO)N1C[C@H](C)[C@@H](CN(C)C(=O)Nc2ccc(F)cc2)Oc2ccc(NC(=O)Cc3cn(C)c4ccccc34)cc2C1=O	/	-12.0	/	3.6	4.8
Cc1ccc(S(=O)(=O)N2[C@@H]3CNC[C@H]2C3c2ccc(-c3cccc(C)c3)cc2)cc1 (stereo partly drawn)	/	51.4*!	/	/	-5.9
CO[C@@H]1CN(C)C(=O)c2cc(NC(=O)c3cccc(F)c3)ccc2OC[C@H](C)N(C(C)=O)C[C@@H]1C	/	/	/	/	4.6
CCN(CC)c1ccc(/C=C/c2cccc[n+]2C)c(OC)c1	27.8*	i	-155.3	-333.4	-94.2
CN(C)CC(=O)N[C@@H]1CC[C@@H](CCNC(=O)Nc2ccc(C(F)(F)F)cc2)O[C@@H]1CO	/	13.3	/	2.1	/
Cc1cccn2c(=O)c3cc(C(=O)NCC4CCCO4)c(=N)n(CC4CCCO4)c3nc12 (stereo not drawn)	11.4	16.5	58.3*	20.9	-3.0
Cc1noc(C)c1S(=O)(=O)Nc1ccc2c(c1)C(=O)N([C@@H](C)CO)C[C@H](C)[C@@H](CN(C)C(=O)Cc1ccccc1)OCCCC[C@H](C)O2	/	-8.9	/	-6.0	/
CCCCCCc1cc2cc(S(=O)(=O)c3ccc(F)cc3)c(=O)oc2cc1O	0.9	-22.0	53.5*	1.4	-3.4
CN1CCN(CCCNC(=O)CCCOc2cc(=O)n(C)c3ccccc23)CC1	9.8	/	-4.7	12.7	-2.0
CN=c1sc(C(=O)Nc2cccc(Cl)c2)cc(=O)n1C	30.8*	/	-8.7	-32.4	/
NC(=O)CC(NC(=O)Cc1ccc(Br)cc1)c1ccc(NC2CCC2)c([N+](=O)[O-])c1 (stereo not drawn)	39.5*	-6.2	/	-3.9	-1.6
Cc1nc2c3cc(F)ccc3n(CCN3CCCCC3)c2s1	31.9*	28.7	-2.4	41.4	1.4
CC(=O)Nc1sc2c(c1C(N)=O)CCN(Cc1ccccc1)C2	0.8	-8.3	11.1	/	-0.3
CN(C)c1cc(Nc2ccc(O)cc2)c([N+](=O)[O-])c2nonc12	1.2	-4.5	-16.0	1.4	8.2
Cc1ccc2c(c1)C(=O)N1[C@H]3c4cc(C)ccc4OC[C@@H]3[C@H](c3ccccc3)[C@]1(C)C(=O)N2	23.6	-13.3	-5.1	-6.8	2.9
COc1ccc2c3c([nH]c2c1)[C@H](CO)N(Cc1cccc(Cl)c1)CC31CN(C)C1	/	55.7*	/	/	/
C[C@@H]1CN([C@H](C)CO)C(=O)c2cccc(NC(=O)Nc3cccc4ccccc34)c2O[C@H]1CN(C)C(=O)Nc1cccc2ccccc12	/	-9.6	/	-6.9	/
COc1ccc(CCn2c(=N)c(C(=O)NCC3CCCO3)cc3c(=O)n4cccc(C)c4nc32)cc1 (stereo not drawn)	40.9*	-20.5	-8.9	11.4	9.1

Source: PubChem (Broad Institute)
